Calls of active or inactive are those of the source. No cut-off for these calls is given here.
Legend:
SK-MEL-2 = experiment: Cytotoxicity against human SK-MEL-2 cells after 48 hrs by SRB method; format: functional, cell-based; conditions: SK-MEL-2, 48 h
How it was run: (§1)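 SRB assay following the NCI protocol. Cells were kept in log growth with a medium change 24 h before the assay, then trypsinized and seeded at 5 × 10³ (A549, HCT15), 1 × 10⁴ (SK-MEL-2) or 2 × 10⁴ (SK-OV-3) cells/well. After 24 h preincubation at 37 °C in 5% CO₂, compounds in DMSO were added as six 3-fold dilutions (final DMSO <0.5%) for 48 h. Cells were fixed in cold 10% TCA and stained with 0.4% SRB. Bound dye was dissolved in 10 mM Tris (pH 10.5) and absorbance read at 520 nm. Survival fractions came from regression of viability against concentration.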

HCT-15 = experiment: Cytotoxicity against human HCT15 cells after 48 hrs by SRB method; format: functional, cell-based; conditions: HCT-15, 48 h; how it was run: as §1
SK-OV-3 = experiment: Cytotoxicity against human SKOV3 cells after 48 hrs by SRB method; format: functional, cell-based; conditions: SK-OV-3, 48 h; how it was run: as §1
A549 = experiment: Cytotoxicity against human A549 cells after 48 hrs by SRB method; format: functional, cell-based; conditions: A549, 48 h; how it was run: as §1
Homo sapiens [1] = organism: Homo sapiens; experiment: Inhibition of human topoisomerase 2 at 20 uM
Homo sapiens [2] = organism: Homo sapiens; experiment: Inhibition of human topoisomerase 2 at 100 uM
Bos taurus [3] = organism: Bos taurus; experiment: Inhibition of calf thymus topoisomerase 1 assessed as relaxation of supercoiled plasmid DNA at 20 uM
How it was run: (§2)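 Compound was added at 20 or 100 μM and the mix incubated 30 min at 37 °C. Reactions were stopped with SDS/bromophenol blue/glycerol dye, run on 1% agarose in TAE for 1 h, and stained with ethidium bromide.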

Bos taurus [4] = organism: Bos taurus; experiment: Inhibition of calf thymus topoisomerase 1 assessed as relaxation of supercoiled plasmid DNA at 100 uM; how it was run: as §2

Row | Activity (Homo sapiens [1]) | Activity (Homo sapiens [2]) | SMILES | IC50 (SK-MEL-2) | IC50 (HCT-15) | IC50 (SK-OV-3) | IC50 (A549) | further results
1 | Active | Active | c1cncc(-c2cc(-c3ccncc3)nc(-c3cccs3)c2)c1 |  |  |  |  | 
2 | Active | Active | c1coc(-c2cc(-c3ccsc3)cc(-c3ccncc3)n2)c1 |  |  |  |  | 
3 | Active | Active | c1csc(-c2cc(-c3ccoc3)cc(-c3ccncc3)n2)c1 |  |  |  |  | 
4 | Active | Active | c1cc(-c2cc(-c3ccncc3)nc(-c3ccsc3)c2)ccn1 |  |  |  |  | 
5 | Active | Active | c1cc(-c2cc(-c3ccoc3)cc(-c3ccsc3)n2)ccn1 |  |  |  |  | 
6 | Active | Active | c1coc(-c2cc(-c3ccoc3)cc(-c3ccncc3)n2)c1 |  |  |  |  | 

The remaining lines, values behind:

Row | SMILES | Activity (Homo sapiens [1]) | Activity (Homo sapiens [2]) | IC50 (SK-MEL-2) | IC50 (HCT-15) | IC50 (SK-OV-3) | IC50 (A549) | further results
7 | COc1cc([C@@H]2c3cc4c(cc3[C@@H](O[C@@H]3O[C@@H]5CO[C@@H](C)O[C@H]5[C@H](O)[C@H]3O)[C@H]3COC(=O)[C@H]23)OCO4)cc(OC)c1O [ETOPOSIDE] |  |  | 0.3 µM | 2.43 µM | 1.72 µM | 0.32 µM | 
8 | c1csc(-c2cc(-c3ccncc3)nc(-c3cccs3)c2)c1 |  |  | 3.68 µM | 1.72 µM | 5.75 µM | 4.16 µM | 
9 | c1csc(-c2cc(-c3ccncc3)nc(-c3ccsc3)c2)c1 |  |  | 8.94 µM | 3.79 µM | 14.5 µM | 5.69 µM | 
10 | c1cncc(-c2cc(-c3ccco3)cc(-c3cccs3)n2)c1 |  |  | 1.95 µM | 5.87 µM | 5.9 µM | 14.5 µM | 
11 | c1coc(-c2cc(-c3ccncc3)nc(-c3cccs3)c2)c1 |  |  | 5.43 µM | 4.18 µM | 8.69 µM | 10.9 µM | 
12 | c1csc(-c2cc(-c3ccsc3)cc(-c3ccncc3)n2)c1 |  |  |  |  |  |  | Activity (Bos taurus [3]): Active; Activity (Bos taurus [4]): Active
13 | c1ccc(-c2cc(-c3ccsc3)cc(-c3cccs3)n2)nc1 |  |  |  |  |  |  | Activity (Bos taurus [3]): Active; Activity (Bos taurus [4]): Active
14 | c1coc(-c2cc(-c3cccs3)cc(-c3ccncc3)n2)c1 |  |  |  |  |  |  | Activity (Bos taurus [3]): Active; Activity (Bos taurus [4]): Active
15 | c1cc(-c2cc(-c3ccsc3)cc(-c3ccsc3)n2)ccn1 |  |  | 9.76 µM | 2.54 µM | 9.86 µM | 27.8 µM | 
16 | c1cncc(-c2cc(-c3ccsc3)cc(-c3cccs3)n2)c1 |  |  | 5.61 µM | 4.06 µM | 7.49 µM | 2.73 µM | 
17 | c1ccc(-c2cc(-c3ccoc3)cc(-c3ccco3)n2)nc1 | Active | Active |  |  |  |  | 
18 | c1cncc(-c2cc(-c3ccncc3)nc(-c3ccco3)c2)c1 |  |  |  |  |  |  | Activity (Bos taurus [3]): Active; Activity (Bos taurus [4]): Active
